Compound activity as filed in PubChem.
CHRM5 antagonist = blocks acetylcholine activation of human M5 receptor. CHO-hM5 cells, Fluo-8 calcium fluorescence, ACh EC80. 360,000 tested, 0.59% active. P08912. inhibition, % at 3 µM. AID 624040;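 active = inhibition above a per-plate cutoff, the mean of that plate's test compounds plus 3 SD, cut at about 27% in these data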;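 note: 0% = acetylcholine EC80 with DMSO and 100% = DMSO without agonist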
M4 antag = blocks acetylcholine activation of human M4 receptor; CHO-hM4 cells, ACh EC80, Fluo-8 calcium fluorescence; inhibition, % at 3 µM; 360,000 tested, 0.73% active; AID 624125;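 active = inhibition above its plate's cutoff, the mean inhibition of sample wells plus 3 SD, cut at about 27% in these data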;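 note: 0% = acetylcholine EC80 with DMSO and 100% = DMSO without agonist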
Target sequence (P08173 whole entry, looked up): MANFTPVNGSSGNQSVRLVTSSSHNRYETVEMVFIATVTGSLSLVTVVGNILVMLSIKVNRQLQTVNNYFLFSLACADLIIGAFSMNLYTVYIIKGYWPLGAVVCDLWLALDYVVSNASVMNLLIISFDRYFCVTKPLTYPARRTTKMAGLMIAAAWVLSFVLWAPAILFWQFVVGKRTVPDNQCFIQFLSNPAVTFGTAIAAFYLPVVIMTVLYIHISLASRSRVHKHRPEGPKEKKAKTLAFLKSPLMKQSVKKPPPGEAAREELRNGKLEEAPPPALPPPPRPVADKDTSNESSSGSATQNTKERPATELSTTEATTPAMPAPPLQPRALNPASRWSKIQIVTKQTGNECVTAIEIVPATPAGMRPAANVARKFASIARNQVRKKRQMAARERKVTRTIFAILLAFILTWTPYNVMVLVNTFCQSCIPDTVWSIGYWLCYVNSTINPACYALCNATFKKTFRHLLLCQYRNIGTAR
CHRM4 PAM = CHRM4 positive allosteric modulation; 360,000 tested, 0.4% active; P08173; CHO-K1 hM4/Gqi5, Fluo-8 calcium fluorescence, ACh EC20; 0% = ACh EC20, 100% = maximal ACh; AID 624126; activation, % at 3 µM;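 active = activation above its plate's cutoff, the mean activation of sample wells plus 3 SD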
M5 ag = agonists of human muscarinic M5 receptor (CHRM5); P08912; CHO-K1 hM5 cells, Fluo-8 calcium fluorescence; 0% DMSO wells, 100% maximal acetylcholine response; activation, % at 3 µM; 360,000 tested, 0.19% active; AID 624037;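 active = activation above the run's mean over test compounds plus 3 SD, cut at about 23% in these data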;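 note: signal is peak over basal fluorescence ratio across the kinetic read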
M4 ag = agonists of human muscarinic M4 receptor (CHRM4); AID 624127; P08173; activation, % at 3 µM; 360,000 tested, 0.14% active; CHO-K1 hM4/Gqi5, Fluo-8 calcium fluorescence; vehicle 0%, full acetylcholine response 100%;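 active = activation above the run mean over all test wells plus 3 SD, cut at about 32% in these data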;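 note: peak over basal fluorescence ratio per well then scaled between controls; 0% = DMSO wells and 100% = acetylcholine at EC100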
CHRM5 PAM = potentiates acetylcholine response at human M5 receptor. 360,000 tested, 0.3% active. CHO-K1 hM5, Fluo-8 calcium, ACh EC20 PAM; 0% = ACh EC20, 100% = ACh EC100. activation, % at 3 µM. AID 624038;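 active = activation above the run cutoff, the mean activation of all test compounds plus 3 SD, cut at about 18% in these data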
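System – CHO-K1 hM5 cells · Compound – 3 µM, single dose · Incubation – compound preincubation 140 s before EC20 acetylcholine addition · Technique – Fluo-8 calcium fluorescence · Measure – Max/basal fluorescence ratio as % of EC20–EC100 ACh window · Benchmarks – low control EC20 acetylcholine (0%), high control EC100 acetylcholine (100%) · Replication – singlicate, one well per test compound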
Numbers without * were called inactive. This is a sample that favours compounds with a hit; in the whole collection about 1.8% have one here.

SMILES | CHRM5 antagonist | M4 antag | CHRM4 PAM | M5 ag | M4 ag | CHRM5 PAM
C=CCN(C(=O)Cn1nc(C)n2c(cc3cc(C)ccc32)c1=O)c1ccccc1 | 12.2 | -0.1 | -3.2 | -1.7 | 2.0 | -4.3
Cc1ccc(NS(=O)(=O)c2ccc(C(=O)Nc3nncs3)cc2)cc1 | 17.9 | 4.8 | -1.3 | 6.3 | 7.6 | -10.8
O=C(COc1ccc(S(=O)(=O)N2CCCCC2)cc1)N1CCCC1 | 12.7 | 6.8 | -5.9 | -1.8 | 0.4 | -0.1
CCOc1ccccc1-c1cc(NC)ncn1 | -2.8 | 3.8 | 0.8 | -0.5 | 1.3 | 3.2
CCN1C(=O)[C@@H]2[C@@H]3CN(S(=O)(=O)c4ccc(C)cc4)[C@@H](c4ccccc4Cl)[C@@H]3C(=O)C[C@@H]2C1=O | -6.4 | -8.2 | 9.0 | 0.7 | 1.7 | 2.0
CCn1c(NCc2ccccn2)nc2c1c(=O)n(C)c(=O)n2C | -4.5 | -12.2 | 40.4* | 1.8 | 2.2 | 2.6
O=C(O)CSc1cc(C(=O)c2ccccc2O)cn2c(=O)c3c4c(sc3nc12)CCCC4 | 5.9 | 8.9 | 32.7* | -2.3 | 0.7 | 6.9
CCOC(=O)Cc1csc(N/N=C\c2cccc(Br)c2)n1 | -0.1 | -13.7 | 8.1 | -3.5 | 1.4 | -5.3
Cc1cc(=O)oc2c(C)c(OC(C)C(=O)Nc3ccc(N4CCC(C)CC4)cc3)ccc12 (stereo not drawn) | -13.6 | -18.8 | -3.5 | -2.4 | -0.2 | 21.3*
CCCCCCCCCn1c2c(c(=N)c3c1CCC3)CCCC2 | 58.2* | 63.3* | -20.2 | -2.0 | 19.9 | -15.6
CSC1=NSC2=NC(=O)/C(=C/c3coc4ccccc4c3=O)C(=N)N12 | 40.9* | 17.8 | -12.5 | 45.2* | 33.1* | -19.2
Cn1cc(Cl)c(C(=O)Nc2nccs2)n1 | 6.3 | 3.9 | -1.0 | -0.6 | 0.3 | 1.3
C=CCc1c(C)nc(-c2ccccc2)nc1N/N=C(\C)c1ccccc1 | 8.6 | 35.1* | -8.9 | -4.2 | -1.2 | -5.5
CC(C)(C)c1nnc(NC(=O)Nc2ccc(Cl)cc2)s1 | 14.2 | -1.2 | -7.5 | 3.1 | 1.2 | -4.5
O=C(NCCC1=CCCCC1)C(=O)NCc1ccncc1 | -12.6 | -12.0 | 21.4* | -11.1 | 1.7 | 0.6
O=C(c1ccc(-c2nc3ccccc3s2)o1)N1CCN(c2ccccc2O)CC1 | 33.9* | -0.6 | -4.8 | -5.0 | 9.2 | -17.5
Cc1cc(C)nc(/N=C(\N)Nc2ccc(OCc3ccccc3)cc2)n1 | 96.3* | 97.6* | -28.1 | 62.6* | 111.3* | -18.6
CC1CCCC(NC(=O)COC(=O)c2ccc([N+](=O)[O-])o2)C1C (stereo not drawn) | 20.2 | 7.5 | -2.7 | -2.9 | 0.5 | -11.3
COc1ccc(C2/C(=C(/O)c3ccc(S(=O)(=O)N4CCOCC4)cc3)C(=O)C(=O)N2CCN2CCOCC2)cc1 (stereo not drawn) | -2.1 | -3.7 | 6.1 | -1.2 | 1.9 | 0.7
Cc1nnsc1C(=O)NC1CCCc2c1cnn2-c1ccc(C(C)(C)C)cc1 (stereo not drawn) | 27.5* | 10.5 | -5.1 | -1.7 | 13.1 | -12.9
C[N+]1(C)CC[C@H](OC(=O)[C@@](O)(c2ccccc2)C2CCCC2)C1 | 98.8* | 99.0* | -18.1 | -1.4 | -0.2 | -18.4
COc1ccc(CC2(CO)CCN(CC3=Cc4cc(Cl)ccc4OC3)CC2)cc1 | 25.2 | 28.7* | -19.8 | -1.3 | 16.1 | -15.3
CC(C)CNC(=S)NNC(=O)c1ccco1 | -6.0 | 3.1 | 37.9* | -0.3 | 0.7 | 12.0
CCCCCCCCCC[n+]1cccc(C(=O)N(CC)CC)c1 | 8.0 | 44.1* | -17.5 | -10.3 | -0.4 | -14.7
CC(C)n1c(=O)[nH]c2ccccc21 | -1.3 | 1.6 | 1.4 | 1.4 | 1.1 | -2.0
Cc1ccc(C(=O)NCC(=O)OCC(=O)c2c(N)n(C)c(=O)n(C)c2=O)cc1C | -3.0 | 9.7 | 2.4 | 1.8 | 1.3 | 7.1
COc1ccc(CCCNC(=O)C2Cc3c(-c4cccc(C(C)=O)c4)ccnc3O2)cc1 (stereo not drawn) | 4.7 | -0.6 | -4.2 | 0.2 | 4.9 | -2.5
COc1cc(CCCN2CCNC[C@H]2Cc2cccc3ccccc23)cc(OC)c1OC | 17.4 | 8.9 | 2.3 | -5.4 | 1.9 | 3.2
